Consider 9 compounds from ChEMBL document CHEMBL3621201, “Improving the Selectivity of Engineered Protease Inhibitors: Optimizing the P2 Prime Residue Using a Versatile Cyclic Peptide Library” (J Med Chem, 2015).

Experiment [1] has as its target T1, Kallikrein-4 (Homo sapiens, UniProt Q9Y5K2). The experiment is described as follows: Inhibition of KLK4 (unknown origin) expressed in Sf9 cells at 25 nM using FVQRpNA substrate by spectrophotometry method.
Experiment [2] addresses T2, Suppressor of tumorigenicity 14 protein (Homo sapiens) (UniProt Q9Y5Y6).
T2 sequence (whole entry): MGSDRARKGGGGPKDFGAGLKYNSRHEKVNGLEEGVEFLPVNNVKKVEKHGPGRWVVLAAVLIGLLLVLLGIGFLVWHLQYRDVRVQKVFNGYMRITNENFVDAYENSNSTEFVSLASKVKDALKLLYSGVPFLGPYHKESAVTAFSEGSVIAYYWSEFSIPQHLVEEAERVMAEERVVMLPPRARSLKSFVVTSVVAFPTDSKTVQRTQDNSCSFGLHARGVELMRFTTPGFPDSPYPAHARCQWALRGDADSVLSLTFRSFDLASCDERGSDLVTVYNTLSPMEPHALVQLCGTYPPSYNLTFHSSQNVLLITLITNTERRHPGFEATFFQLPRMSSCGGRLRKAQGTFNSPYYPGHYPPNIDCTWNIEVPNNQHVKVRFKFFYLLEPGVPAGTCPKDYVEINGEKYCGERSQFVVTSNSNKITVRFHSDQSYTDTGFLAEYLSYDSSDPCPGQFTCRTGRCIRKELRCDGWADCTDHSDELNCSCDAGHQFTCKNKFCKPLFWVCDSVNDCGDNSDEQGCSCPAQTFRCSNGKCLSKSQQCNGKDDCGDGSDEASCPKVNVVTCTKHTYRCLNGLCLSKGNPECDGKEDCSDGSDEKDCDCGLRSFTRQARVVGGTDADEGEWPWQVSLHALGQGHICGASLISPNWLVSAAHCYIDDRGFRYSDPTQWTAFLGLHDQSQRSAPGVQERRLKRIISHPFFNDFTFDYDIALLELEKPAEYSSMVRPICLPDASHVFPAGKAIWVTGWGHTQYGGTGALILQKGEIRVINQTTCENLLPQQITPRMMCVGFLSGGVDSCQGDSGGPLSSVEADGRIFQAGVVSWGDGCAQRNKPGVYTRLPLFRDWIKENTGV
In words: Inhibition of matriptase (unknown origin) at 10 uM using Ac-RQFRpNA substrate by spectrophotometry method.

Experiment [3] has as its target Coagulation factor X (Homo sapiens) (UniProt P00742). The experiment is described as follows: Inhibition of factor 10a (unknown origin) at 50 uM using Ac-QRSRpNA substrate by spectrophotometry method.
Experiment [4] deals with Coagulation factor XI (Homo sapiens) (UniProt P03951). The experiment is described as follows: Inhibition of factor 11a (unknown origin) at 10 uM using Bz-FVRpNA substrate by spectrophotometry method.
Sequence of Coagulation factor XI (Homo sapiens) (P03951 19-387 limits assumed): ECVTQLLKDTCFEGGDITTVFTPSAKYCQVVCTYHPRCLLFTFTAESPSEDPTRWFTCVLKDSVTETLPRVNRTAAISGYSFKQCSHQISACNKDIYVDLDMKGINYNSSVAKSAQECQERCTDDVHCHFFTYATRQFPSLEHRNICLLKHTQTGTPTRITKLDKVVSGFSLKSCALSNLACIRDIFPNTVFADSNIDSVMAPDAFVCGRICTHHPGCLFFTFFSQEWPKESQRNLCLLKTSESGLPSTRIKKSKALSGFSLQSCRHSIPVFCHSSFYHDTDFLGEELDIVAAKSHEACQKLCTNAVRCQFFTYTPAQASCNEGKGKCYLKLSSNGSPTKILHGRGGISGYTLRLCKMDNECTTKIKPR
Sequence of Coagulation factor XI (Homo sapiens) (P03951 388-625 limits assumed): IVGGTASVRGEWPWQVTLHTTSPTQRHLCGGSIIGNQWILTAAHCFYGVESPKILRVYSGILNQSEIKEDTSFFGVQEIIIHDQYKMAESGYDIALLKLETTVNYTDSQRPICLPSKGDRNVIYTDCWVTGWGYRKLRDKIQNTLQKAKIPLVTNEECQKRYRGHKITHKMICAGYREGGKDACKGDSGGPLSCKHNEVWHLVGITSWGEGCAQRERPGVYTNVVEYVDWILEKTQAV
Experiment [5] concerns the target Serine protease 1 (Homo sapiens) (UniProt P07477). In words: Inhibition of beta-trypsin (unknown origin) at 25 nM using Bz-FVRpNA substrate by spectrophotometry method.
For a further experiment, the species on record is Homo sapiens. The experiment is described as follows: Inhibition of alpha chymotrypsin (unknown origin) at 25 uM using Ac-GRPY-pNA by spectrophotometry method.
Experiment [6] concerns the target T3, Prothrombin (Homo sapiens, UniProt P00734). The experiment is described as follows: Inhibition of alpha-thrombin (unknown origin) at 25 uM using Ac-ATPRpNA substrate by spectrophotometry method.
Experiment [7] deals with Kallikrein-5 (Homo sapiens) (UniProt Q9Y337). In words: Inhibition of KLK5 (unknown origin) expressed in Pichia pastoris X33 at 50 nM using Ac-YRSR-pNA by spectrophotometry method.
For another experiment, the target named is Trypsin (Homo sapiens, UniProt P07477+P07478+P35030). In words: Inhibition of beta-trypsin (unknown origin) using Bz-FVRpNA substrate by spectrophotometry method. The class given is protein assay. Put shortly:
(§1)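 Inhibition constants were measured in 0.1 M Tris pH 8.0, 0.1 M NaCl, 0.005% Triton X-100 with 100 µM peptide-pNA substrate. Protease-specific additives were also included. Absorbance at 405 nm was read every 10 s over 300 s. Rates were compared with no-inhibitor controls, and Morrison Ki was fitted by non-linear regression.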

The target of the next experiment is Plasminogen (Homo sapiens, UniProt P00747). In words: Inhibition of plasmin (unknown origin) using Ac-RM(O2)YRpNA substrate by spectrophotometry method. In short, it runs like this: as §1
Sequence of Plasminogen (P00747 97-580 limits assumed): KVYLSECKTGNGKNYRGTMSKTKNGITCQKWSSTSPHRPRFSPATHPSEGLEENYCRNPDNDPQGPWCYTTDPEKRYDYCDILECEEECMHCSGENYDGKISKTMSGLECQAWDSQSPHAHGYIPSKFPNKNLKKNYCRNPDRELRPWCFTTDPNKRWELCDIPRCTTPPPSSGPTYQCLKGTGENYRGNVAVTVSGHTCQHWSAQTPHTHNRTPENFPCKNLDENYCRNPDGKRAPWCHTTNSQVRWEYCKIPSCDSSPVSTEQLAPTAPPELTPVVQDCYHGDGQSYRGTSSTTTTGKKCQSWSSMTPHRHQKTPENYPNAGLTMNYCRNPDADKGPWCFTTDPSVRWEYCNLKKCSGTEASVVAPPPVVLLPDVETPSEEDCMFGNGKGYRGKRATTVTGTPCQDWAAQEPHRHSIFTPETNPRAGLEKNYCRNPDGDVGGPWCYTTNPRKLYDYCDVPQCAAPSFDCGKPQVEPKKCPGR
Sequence of Plasminogen (P00747 581-810 limits assumed): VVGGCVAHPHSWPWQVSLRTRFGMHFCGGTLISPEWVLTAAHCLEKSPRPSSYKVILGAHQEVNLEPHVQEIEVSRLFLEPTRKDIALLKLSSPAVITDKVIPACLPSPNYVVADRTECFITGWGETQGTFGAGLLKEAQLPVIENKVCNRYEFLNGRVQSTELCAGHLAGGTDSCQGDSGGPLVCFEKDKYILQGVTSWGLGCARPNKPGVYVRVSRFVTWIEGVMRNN
For experiment [8], the target named is T3, Prothrombin. In words: Inhibition of alpha-thrombin (unknown origin) using Ac-ATPRpNA substrate by spectrophotometry method. Put shortly: as §1
Experiment [9] deals with T4, Coagulation factor XII (Homo sapiens) (UniProt P00748).
T4 sequence (whole entry): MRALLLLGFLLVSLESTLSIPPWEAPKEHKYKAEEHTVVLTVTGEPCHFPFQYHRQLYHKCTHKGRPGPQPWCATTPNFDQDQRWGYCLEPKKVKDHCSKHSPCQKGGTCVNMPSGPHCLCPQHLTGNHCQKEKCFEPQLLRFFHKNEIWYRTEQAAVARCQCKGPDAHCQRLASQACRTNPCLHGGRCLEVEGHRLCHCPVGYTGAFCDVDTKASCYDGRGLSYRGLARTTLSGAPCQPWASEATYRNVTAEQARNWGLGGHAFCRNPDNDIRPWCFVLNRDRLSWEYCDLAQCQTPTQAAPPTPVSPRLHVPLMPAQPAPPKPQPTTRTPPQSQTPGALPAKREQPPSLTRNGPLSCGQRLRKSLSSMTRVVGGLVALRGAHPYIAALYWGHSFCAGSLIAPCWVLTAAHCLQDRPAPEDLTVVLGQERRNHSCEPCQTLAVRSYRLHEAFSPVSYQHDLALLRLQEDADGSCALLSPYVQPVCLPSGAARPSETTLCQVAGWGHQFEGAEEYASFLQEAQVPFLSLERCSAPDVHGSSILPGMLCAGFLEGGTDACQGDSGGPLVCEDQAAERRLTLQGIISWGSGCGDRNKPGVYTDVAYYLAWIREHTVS
The experiment is described as follows: Inhibition of factor 12a-alpha (unknown origin) at 10 uM using Ac-QRFRpNA substrate by spectrophotometry method.

The target of experiment [10] is T1, Kallikrein-4. The experiment is described as follows: Inhibition of KLK4 (unknown origin) expressed in Sf9 cells using FVQRpNA substrate by spectrophotometry method. In short, it runs like this:
as §1

The target in another experiment is T5, Kallikrein-5 (Homo sapiens, UniProt Q9Y337).
T5 sequence (Q9Y337 whole entry): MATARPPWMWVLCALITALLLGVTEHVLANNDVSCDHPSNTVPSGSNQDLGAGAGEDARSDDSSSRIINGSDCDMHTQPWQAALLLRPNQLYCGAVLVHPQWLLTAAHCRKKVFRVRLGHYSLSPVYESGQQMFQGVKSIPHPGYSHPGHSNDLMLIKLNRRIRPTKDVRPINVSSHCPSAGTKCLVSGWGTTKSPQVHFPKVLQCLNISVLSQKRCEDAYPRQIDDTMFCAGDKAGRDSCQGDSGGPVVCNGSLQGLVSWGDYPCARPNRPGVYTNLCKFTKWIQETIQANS
In words: Inhibition of KLK5 (unknown origin) expressed in Pichia pastoris X33 using Ac-YRSR-pNA by spectrophotometry method. In short, it runs like this: as §1

The target of experiment [11] is T6, Kallikrein-7 (Homo sapiens, UniProt P49862). The experiment is described as follows: Inhibition of KLK7 (unknown origin) expressed in Pichia pastoris X33 at 200 nM using KHLY-pNA substrate by spectrophotometry method.
Target sequence in this assay (P49862 30-253 limits assumed): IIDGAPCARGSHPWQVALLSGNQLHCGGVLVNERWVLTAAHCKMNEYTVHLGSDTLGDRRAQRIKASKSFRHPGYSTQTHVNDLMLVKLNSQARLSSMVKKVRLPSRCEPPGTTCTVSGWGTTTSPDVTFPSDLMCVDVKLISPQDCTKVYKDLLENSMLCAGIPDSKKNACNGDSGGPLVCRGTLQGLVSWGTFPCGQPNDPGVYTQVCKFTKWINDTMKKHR
The target in experiment [12] is T6, Kallikrein-7. The experiment is described as follows: Inhibition of KLK7 (unknown origin) expressed in Pichia pastoris X33 using KHLY-pNA substrate by spectrophotometry method. Put shortly: as §1
Target sequence in this assay (P49862 whole entry): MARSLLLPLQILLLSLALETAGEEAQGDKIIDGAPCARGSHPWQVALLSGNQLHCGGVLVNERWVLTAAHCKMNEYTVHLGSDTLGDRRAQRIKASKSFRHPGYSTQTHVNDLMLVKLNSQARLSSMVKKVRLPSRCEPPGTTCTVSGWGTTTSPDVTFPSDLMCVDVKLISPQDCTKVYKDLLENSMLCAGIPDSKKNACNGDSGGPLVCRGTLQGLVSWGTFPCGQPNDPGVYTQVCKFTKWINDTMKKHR

For orientation: inhibition means how much of the control response was suppressed. Usually Ki stands for a measure of affinity in units of concentration, obtained from inhibition or displacement.

Molecules are shown by their SMILES. Active and inactive are the calls of the source. The calls are words filed in the database; no cut-off is given here. Bridge positions count the residues as written; N and C are the ends. Peptide text beside a SMILES is read from it.

T1 sequence (Q9Y5K2 whole entry): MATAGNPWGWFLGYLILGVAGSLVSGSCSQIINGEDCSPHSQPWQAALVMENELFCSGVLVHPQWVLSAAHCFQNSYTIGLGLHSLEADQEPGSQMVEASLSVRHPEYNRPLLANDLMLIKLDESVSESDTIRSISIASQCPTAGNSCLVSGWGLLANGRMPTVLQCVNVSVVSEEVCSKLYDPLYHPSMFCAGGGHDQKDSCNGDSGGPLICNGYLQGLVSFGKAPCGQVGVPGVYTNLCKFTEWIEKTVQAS
Sequence of Coagulation factor X (Homo sapiens) (P00742 41-179 limits assumed): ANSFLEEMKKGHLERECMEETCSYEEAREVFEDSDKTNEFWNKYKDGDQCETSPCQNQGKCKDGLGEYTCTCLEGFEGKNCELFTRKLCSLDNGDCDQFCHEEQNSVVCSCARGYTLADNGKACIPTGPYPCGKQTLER
Sequence of Coagulation factor X (Homo sapiens) (P00742 235-488 limits assumed): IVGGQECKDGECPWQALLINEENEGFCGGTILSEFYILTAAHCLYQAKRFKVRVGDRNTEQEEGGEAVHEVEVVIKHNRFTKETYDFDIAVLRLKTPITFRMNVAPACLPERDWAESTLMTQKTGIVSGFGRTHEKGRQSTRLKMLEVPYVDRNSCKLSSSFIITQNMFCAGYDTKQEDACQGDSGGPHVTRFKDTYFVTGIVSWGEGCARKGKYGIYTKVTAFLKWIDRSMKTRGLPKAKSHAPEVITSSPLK
Sequence of Serine protease 1 (Homo sapiens) (P07477 whole entry): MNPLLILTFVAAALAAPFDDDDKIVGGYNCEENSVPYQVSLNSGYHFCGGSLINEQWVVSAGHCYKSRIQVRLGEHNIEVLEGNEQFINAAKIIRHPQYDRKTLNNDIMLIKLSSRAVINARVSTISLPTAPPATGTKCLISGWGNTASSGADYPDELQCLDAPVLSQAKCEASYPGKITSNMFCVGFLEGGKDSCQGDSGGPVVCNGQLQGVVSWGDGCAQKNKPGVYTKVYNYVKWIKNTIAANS

On to `CC[C@H](C)[C@@H]1NC(=O)[C@@H]2CCCN2C(=O)[C@@H]2CCCN2C(=O)[C@H](CC(=O)O)NC(=O)[C@H](CO)NC(=O)[C@H](CCCNC(=N)N)NC(=O)[C@H]([C@@H](C)O)NC(=O)[C@@H]2CSSC[C@H](NC1=O)C(=O)N[C@@H](CC(N)=O)C(=O)N1CCC[C@H]1C(=O)N[C@@H](CC(N)=O)C(=O)NCC(=O)N[C@@H]([C@@H](C)O)C(=O)N2` (cyclo(CNPNGTCTRSDPPI); disulfide 1-7), for which the inhibition entry (at Kallikrein-4 [1]; in [5]) was “inactive” in each case. Besides, the inhibition was 29% in [2], 31% in experiment [3] and 34% in experiment [4].

In the case of `CC[C@H](C)[C@@H]1NC(=O)[C@@H]2CCCN2C(=O)[C@@H]2CCCN2C(=O)[C@H](Cc2ccccc2)NC(=O)[C@H](CO)NC(=O)[C@H](CCCNC(=N)N)NC(=O)[C@H]([C@@H](C)O)NC(=O)[C@@H]2CSSC[C@H](NC1=O)C(=O)N[C@@H](CC(N)=O)C(=O)N1CCC[C@H]1C(=O)N[C@@H](CC(N)=O)C(=O)NCC(=O)N[C@@H]([C@@H](C)O)C(=O)N2` (cyclo(CNPNGTCTRSFPPI); disulfide 1-7), the inhibition in the experiment listed under Homo sapiens turned out to be 52%; at Prothrombin [6], 41%. In addition, the inhibition entry (in experiment [7]; at Kallikrein-4 [1]) was “Active” throughout.

As to `C[C@@H](O)[C@@H]1NC(=O)[C@@H](NC(=O)[C@H](CCCNC(=N)N)NC(=O)CN)CSSC[C@@H](C(=O)N[C@@H](Cc2cnc[nH]2)C(=O)O)NC(=O)[C@H](CCCNC(=N)N)NC(=O)[C@@H]2CCCN2C(=O)[C@@H]2CCCN2C(=O)[C@H](CC(=O)O)NC(=O)[C@H](CO)NC(=O)[C@H](CCCCN)NC1=O` (H-GRCTKSDPPRCH-OH; disulfide 3-11), the values for the Ki on Trypsin, at Plasminogen and on Prothrombin [8] were 2830 nM, 17100 nM and over 50000 nM, respectively.

In the case of `CC[C@H](C)[C@@H]1NC(=O)[C@@H]2CCCN2C(=O)[C@@H]2CCCN2C(=O)[C@H]([C@@H](C)CC)NC(=O)[C@H](CO)NC(=O)[C@H](CCCNC(=N)N)NC(=O)[C@H]([C@@H](C)O)NC(=O)[C@@H]2CSSC[C@H](NC1=O)C(=O)N[C@@H](Cc1ccccc1)C(=O)N1CCC[C@H]1C(=O)N[C@H](C(=O)O)CC(=O)NCC(=O)N[C@@H](CCCNC(=N)N)C(=O)N2` (GRCTRSIPPICFPD-OH; disulfide 3-11; lactam N-14), the Ki on Trypsin is 0.03 nM; at Plasminogen it was 121 nM; at Prothrombin [8] it was 381 nM.

Take `CC[C@H](C)[C@@H]1NC(=O)[C@@H]2CCCN2C(=O)[C@@H]2CCCN2C(=O)[C@H](Cc2ccc(O)cc2)NC(=O)[C@H](CO)NC(=O)[C@H](CCCNC(=N)N)NC(=O)[C@H]([C@@H](C)O)NC(=O)[C@@H]2CSSC[C@H](NC1=O)C(=O)N[C@@H](Cc1ccccc1)C(=O)N1CCC[C@H]1C(=O)N[C@H](C(=O)O)CC(=O)NCC(=O)N[C@@H](CCCNC(=N)N)C(=O)N2` (GRCTRSYPPICFPD-OH; disulfide 3-11; lactam N-14): the Ki is 0.16 nM at Trypsin, 549 nM on Plasminogen and 214 nM on Prothrombin [8].

In the case of `CC[C@H](C)[C@@H]1NC(=O)[C@@H]2CCCN2C(=O)[C@@H]2CCCN2C(=O)[C@H](Cc2ccc(O)cc2)NC(=O)[C@H](CO)NC(=O)[C@H](CCCNC(=N)N)NC(=O)[C@H]([C@@H](C)O)NC(=O)[C@@H]2CSSC[C@H](NC1=O)C(=O)N[C@@H](CC(N)=O)C(=O)N1CCC[C@H]1C(=O)N[C@@H](CC(N)=O)C(=O)NCC(=O)N[C@@H]([C@@H](C)O)C(=O)N2` (cyclo(CNPNGTCTRSYPPI); disulfide 1-7), the inhibition was 62% on Prothrombin [6], 26% in experiment [3] and 75% in [9]. In experiment [7], the inhibition entry is “Active”.

On to `CC[C@H](C)[C@@H]1NC(=O)[C@@H]2CSSC[C@H](NC(=O)[C@H]([C@@H](C)CC)NC(=O)[C@@H]3CCCN3C(=O)[C@@H]3CCCN3C(=O)[C@H](CCCCN)NC(=O)[C@H](CO)NC(=O)[C@H](CCCNC(=N)N)NC1=O)C(=O)N[C@@H](CC(N)=O)C(=O)N1CCC[C@H]1C(=O)N[C@@H](CC(N)=O)C(=O)NCC(=O)N[C@@H](Cc1c[nH]c3ccccc13)C(=O)N2` (cyclo(CIRSKPPICNPNGW); disulfide 1-9), for which the figures for the Ki at Trypsin, on Kallikrein-4 [10] and at Kallikrein-5 were 3200 nM, 19.9 nM and over 50000 nM, respectively.

With `CC[C@H](C)[C@@H]1NC(=O)[C@@H]2CSSC[C@H](NC(=O)[C@H]([C@@H](C)CC)NC(=O)[C@@H]3CCCN3C(=O)[C@@H]3CCCN3C(=O)[C@H]([C@@H](C)CC)NC(=O)[C@H](CO)NC(=O)[C@H](CCCNC(=N)N)NC1=O)C(=O)N[C@@H](CC(N)=O)C(=O)N1CCC[C@H]1C(=O)N[C@@H](CC(N)=O)C(=O)NCC(=O)N[C@@H](Cc1c[nH]c3ccccc13)C(=O)N2` (cyclo(CIRSIPPICNPNGW); disulfide 1-9), the Ki on Trypsin came to 379 nM; on Kallikrein-4 [10] it was 9 nM; on Kallikrein-5, 362 nM.

In the case of `CC[C@H](C)[C@@H]1NC(=O)[C@@H]2CCCN2C(=O)[C@@H]2CCCN2C(=O)[C@H](CC(N)=O)NC(=O)[C@H](CO)NC(=O)[C@H](CCCNC(=N)N)NC(=O)[C@H]([C@@H](C)O)NC(=O)[C@@H]2CSSC[C@H](NC1=O)C(=O)N[C@@H](CC(N)=O)C(=O)N1CCC[C@H]1C(=O)N[C@@H](CC(N)=O)C(=O)NCC(=O)N[C@@H]([C@@H](C)O)C(=O)N2` (cyclo(CNPNGTCTRSNPPI); disulfide 1-7), the inhibition at Prothrombin [6] stood at 49%; in experiment [7] it was 93%; on Kallikrein-7 [11] it was 97%; in [2], 37%. In addition, the inhibition entry on Kallikrein-4 [1] is “Active”. Besides, the Ki at Kallikrein-5 turned out to be 5.2 nM; at Kallikrein-7 [12], 0.8 nM.
